Biological target: T1, Lanosterol 14-alpha demethylase (Homo sapiens, UniProt Q16850)
T1 sequence (Q16850 whole entry): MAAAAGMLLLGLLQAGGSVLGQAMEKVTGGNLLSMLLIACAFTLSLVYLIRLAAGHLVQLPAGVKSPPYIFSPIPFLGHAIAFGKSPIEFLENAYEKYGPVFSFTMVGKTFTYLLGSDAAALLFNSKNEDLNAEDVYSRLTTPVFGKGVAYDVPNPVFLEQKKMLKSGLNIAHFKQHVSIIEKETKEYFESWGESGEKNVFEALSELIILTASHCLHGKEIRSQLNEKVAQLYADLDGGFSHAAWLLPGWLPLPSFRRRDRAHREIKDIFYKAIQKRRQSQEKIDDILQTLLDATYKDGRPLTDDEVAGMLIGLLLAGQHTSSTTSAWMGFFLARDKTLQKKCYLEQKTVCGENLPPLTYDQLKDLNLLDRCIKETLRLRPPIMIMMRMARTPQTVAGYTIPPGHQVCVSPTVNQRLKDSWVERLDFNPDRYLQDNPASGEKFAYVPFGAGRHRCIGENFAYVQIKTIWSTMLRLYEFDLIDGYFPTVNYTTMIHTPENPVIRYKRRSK
Experiment: Inhibition of human CYP51 expressed in Topp 3 cells by lanosterol demethylase assay
Procedure, shortened: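 0.5 ml phosphate buffer pH 7.4 with KCN, NADPH regenerating system, 60 min at 37 °C. Triene product extracted and quantified by chromatography (ergosterol internal standard). IC50 read from plot of % activity remaining vs concentration.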

IC50: > 200 µM
SMILES: O=c1c(CC[S+]([O-])c2ccccc2)c(O)n(-c2ccccc2)n1-c1ccccc1 (stereo unspecified) [1,2-Diphenyl-3,5-dioxo-4-(2-phenylsulfinylethyl)pyrazolidine]

Reference: BindingDB's records for doi:10.1124/dmd.106.013888 (Act, 2007)
